Molecules are shown by their SMILES. The source made the active and inactive calls. No cut-off for these calls is given here.

Test [1] concerns HeLa. Kind of test: Induction of lysosomal biosynthesis in human HeLa cells assessed as increase in staining intensity at 40 uM after 3 hrs by LysoTracker Red DND-99 staining based assay relative to control. In kind it is functional. The procedure, abridged:
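HeLa cells given 40 μM for 3 h, then LysoTracker Red staining. Signal intensity is quantified as fold induction relative to DMSO-treated cells. HEP-14 at 40 μM is the positive control. Independent triplicates.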

Test [2] deals with HeLa. Kind of test: Induction of lysosomal biosynthesis in human HeLa cells assessed as increase in staining intensity after 3 hrs by LysoTracker Red DND-99 staining based assay. In kind it is functional, cell-based. The procedure, abridged: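 HeLa cells exposed 3 h to 10, 20, 40 and 60 μM test agent, then stained with LysoTracker Red. Lysosome induction is read as fold of LysoTracker Red signal over the DMSO negative control, with HEP-14 as positive control. Three independent experiments.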

In test [3] the test system is HeLa. Kind of test: Induction of lysosomal biosynthesis in human HeLa cells assessed as increase in staining intensity at 40 uM by LysoTracker Red DND-99 staining based assay. Particulars: TDE = time-dependent effect. The format is functional, cell-based. The procedure, abridged:
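Time course in HeLa cells at 40 μM over five treatment intervals, followed by LysoTracker Red staining. Output is fold induction of staining versus DMSO control. n = 3 independent experiments.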

Test [4] deals with HeLa. As to the kind of experiment: Up regulation of LAMP1 mRNA expression in human HeLa cells at 40 uM after 3 hrs by TRIzol dye based qRT-PCR analysis. The format is functional, cell-based.
The subject of test [5] is HeLa. As to the kind of experiment: Up regulation of cathepsin B mRNA expression in human HeLa cells at 40 uM after 3 hrs by TRIzol dye based qRT-PCR analysis. The format is functional, cell-based.
For test [6], the system named is HeLa. As to the kind of experiment: Up regulation of cathepsin A mRNA expression in human HeLa cells at 40 uM after 3 hrs by TRIzol dye based qRT-PCR analysis. In kind it is functional, cell-based. (Real-time PCR tracks product formation cycle by cycle.)
The subject of test [7] is HeLa. As to the kind of experiment: Up regulation of ATP6V0E1 mRNA expression in human HeLa cells at 40 uM after 3 hrs by TRIzol dye based qRT-PCR analysis. The format is functional, cell-based.

Take `COc1ccc([C@H](O)C(=O)O[C@@H]2/C(C)=C/[C@@]34O[C@@]3(C[C@H](C)[C@@H]4OC(C)=O)C(=O)[C@H](C)[C@H](OC(C)=O)[C@@H]3[C@H]([C@@H]2OC(C)=O)C3(C)C)cc1`: the Activity in test [1] was 155.9%; in test [2], “Dose-dependent effect”; in test [3], “Tde”. In addition, the outcome in test [4], in test [5], in test [6] and in test [7] was Active.
For the compound `COc1ccc(CC(=O)O[C@@H]2/C(C)=C/[C@@]34O[C@@]3(C[C@H](C)[C@@H]4OC(C)=O)C(=O)[C@H](C)[C@H](OC(C)=O)[C@@H]3[C@H]([C@@H]2OC(C)=O)C3(C)C)cc1`, the values for the Activity in test [1], in test [2] and in test [3] were 140.7%, “Dose-dependent effect” and “Tde”, respectively. The result in test [4], in test [5], in test [6] and in test [7] was Active.
Consider `COc1ccc([C@H](O)C(=O)O[C@@H]2/C(C)=C/[C@@]34O[C@@]3(C[C@@](C)(O)[C@@H]4OC(C)=O)C(=O)[C@H](C)[C@H](OC(C)=O)[C@@H]3[C@H]([C@@H]2OC(C)=O)C3(C)C)cc1`, for which the results for the Activity in test [1], in test [2] and in test [3] were 143.5%, “Dose-dependent effect” and “Tde”, respectively. The result in test [4], in test [5], in test [6] and in test [7] was Active.

The record behind these values is ChEMBL document CHEMBL4251722, “Identification of Ingol and Rhamnofolane Diterpenoids from Euphorbia resinifera and Their Abilities to Induce Lysosomal Biosynthesis” (2018).
